Compounds with a hit are over-represented: about 2.8% of the library has one in this group of screens.
PAFAH1B3 inh = inhibitors of human PAFAH1B3; recombinant PAFAH1B3, FP-rhodamine probe, fluorescence polarization; inhibition, % at 3.39 µM; Q15102; actives 0.28% (n = 340,000);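 active = inhibition above the screen-wide average of all tested compounds plus 3 SD, cut at about 25% in these data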;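 note: 0% = enzyme with DMSO only and 100% = wells lacking PAFAH1B3 protein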
PAFAH1B2 inh = blocks human PAF acetylhydrolase 1b catalytic subunit 2; recombinant PAFAH1B2, FP-rhodamine activity probe, fluorescence polarization; AID 492953; P68402; inhibition, % at 3.39 µM; actives 1.2% (n = 340,000);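 active = inhibition above the mean of all tested compounds plus 3 SD, cut at about 24% in these data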;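 note: 0% = enzyme with DMSO and 100% = wells lacking PAFAH1B2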
PAFAH2 inh = inhibitors of human PAFAH2 | recombinant PAFAH2, FP-rhodamine activity probe, fluorescence polarization | AID 492956 | inhibition, % at 3.39 µM | actives 0.99% (n = 340,000) | Q99487;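 active = inhibition above the mean over all tested compounds plus 3 SD, cut at about 30% in these data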;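 note: inhibitors block probe labeling of enzyme so polarization drops; 0% = enzyme with DMSO and 100% = wells lacking PAFAH2 protein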
ASAP1 GAP inh = ASAP1 ArfGAP inhibition; Q9ULH1; ASAP1-stimulated ARF1 GTP hydrolysis, GDP FP detection; inhibition, % at 16.5 µM; actives 0.19% (n = 360,000); AID 624377; in the data active = inhibition above about 25%;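 note: 0% = vehicle with enzyme and substrate and 100% = no enzyme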
Target sequence (Q9ULH1 325-724 limits assumed): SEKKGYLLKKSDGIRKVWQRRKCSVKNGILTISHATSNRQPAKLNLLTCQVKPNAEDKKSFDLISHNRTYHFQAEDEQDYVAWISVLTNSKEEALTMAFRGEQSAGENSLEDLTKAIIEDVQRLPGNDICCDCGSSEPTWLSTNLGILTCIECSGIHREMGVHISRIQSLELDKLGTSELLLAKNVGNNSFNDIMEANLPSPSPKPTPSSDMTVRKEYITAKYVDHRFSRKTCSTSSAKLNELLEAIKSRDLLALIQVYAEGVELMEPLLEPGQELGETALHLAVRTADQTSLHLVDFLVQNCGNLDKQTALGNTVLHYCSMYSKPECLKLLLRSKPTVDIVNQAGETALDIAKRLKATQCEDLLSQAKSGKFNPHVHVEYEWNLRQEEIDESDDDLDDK
pPAFAH inh = pPAFAH (human) enzyme inhibition. recombinant pPAFAH, FP-rhodamine probe fluorescence polarization. inhibition, % at 3.39 µM. actives 1.5% (n = 330,000). AID 463082;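 active = inhibition above the mean inhibition across the screen plus 3 SD, cut at about 25% in these data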;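 note: inhibitors block binding of the rhodamine activity-based probe so polarization drops; 0% = enzyme with DMSO and 100% = wells lacking pPAFAH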
ARFGAP1 inhibitor = rat ARFGAP1 inhibition; Q62848; Arfgap1-stimulated ARF1 GTP hydrolysis, GDP FP detection; inhibition, % at 16.5 µM; actives 0.26% (n = 360,000);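 active = inhibition above a per-plate limit, mean inhibition of low control wells plus 3 SD, cut at about 25% in these data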;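 note: 0% = DMSO wells with enzyme and 100% = wells lacking Arfgap1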
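Material: truncated rat Arfgap1 GAP domain; Incubation: compound-enzyme preincubation 20 min, reaction 120 min, detection 60 min, 25 °C; Read-out: percent inhibition of Arfgap1-stimulated GTP hydrolysis; Technique: FP, GDP Alexa 633 tracer displaced from anti-GDP antibody, 620/688 nm; Controls: No-Arfgap1 wells (100%) versus DMSO full-reaction wells (0%); Replication: single well per compound.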
pPAFAH FP conf = confirmation of human plasma PAF acetylhydrolase (pPAFAH) inhibitors. shares compounds with pPAFAH inh. recombinant pPAFAH, FP-Rh probe fluorescence polarization. inhibition, % at 3.39 µM. actives 72% (n = 2,300). AID 463230;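 active = mean inhibition of the triplicate above the hit cutoff set for the earlier primary screen, cut at about 25% in these data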;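 note: 0% = enzyme with DMSO and 100% = wells lacking pPAFAH enzyme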
The depositor's hits bear a star.

Screening CC(=O)N1CCC(C(=O)Nc2ccc(S(=O)(=O)N3CCCC(C)C3)cc2)CC1 (centres undefined) returned PAFAH1B3 inh 7, PAFAH1B2 inh 4, PAFAH2 inh -3, ASAP1 GAP inh -8 and ARFGAP1 inhibitor -2.
For CC(OC(=O)c1ccc(NC(=O)CC#N)cc1)C(=O)Nc1nc(-c2ccccc2)cs1 (centres undefined) the results were PAFAH1B3 inh -42, PAFAH1B2 inh -26, PAFAH2 inh -55, ASAP1 GAP inh 2, pPAFAH inh 53*, ARFGAP1 inhibitor 15 and pPAFAH FP conf -18.
Screening O=C(COC(=O)/C=C/C(=O)OCC(=O)Nc1ccccc1F)Nc1ccccc1F returned PAFAH1B3 inh -2, PAFAH1B2 inh 2, PAFAH2 inh 5, ASAP1 GAP inh -2, pPAFAH inh 2 and ARFGAP1 inhibitor 6.
For O=C(/C(=N/N=C/c1ccc(O)c(O)c1O)c1ccccc1)c1ccccc1 the results were PAFAH1B3 inh -14, PAFAH1B2 inh -11, PAFAH2 inh 4, ASAP1 GAP inh 9, pPAFAH inh 80*, ARFGAP1 inhibitor 12 and pPAFAH FP conf 85*.
`O=C(O)c1ccc(N=Nc2c(O)[nH]c3cc(Cl)ccc23)cc1` gave PAFAH1B3 inh 13, PAFAH1B2 inh 10, PAFAH2 inh 5, ASAP1 GAP inh 3, pPAFAH inh 5 and ARFGAP1 inhibitor 0.
CCN(CC)S(=O)(=O)c1ccc(N2CCOCC2)c(NC(=O)COc2ccccc2)c1 was read as PAFAH1B3 inh 10, PAFAH1B2 inh 0, PAFAH2 inh 7, ASAP1 GAP inh 10, pPAFAH inh 9 and ARFGAP1 inhibitor 0.
Screening N/C(=N\OC(=O)C1CCCCC1)c1ccc(Br)cc1 returned PAFAH1B3 inh 14, PAFAH1B2 inh 6, PAFAH2 inh 3, ASAP1 GAP inh -2, pPAFAH inh -2 and ARFGAP1 inhibitor -10.
`COc1cc(Cl)c(C)cc1NC(=O)CSc1sc2c(O)cc(=O)[nH]c2c1C#N` gave PAFAH1B3 inh 13, PAFAH1B2 inh 9, PAFAH2 inh 14, ASAP1 GAP inh -5, pPAFAH inh 40*, ARFGAP1 inhibitor 2 and pPAFAH FP conf 31*.
For Cc1ccc(-c2csc3ncn(Cc4ccc(C(=O)O)cc4)c(=O)c23)cc1C the results were PAFAH1B3 inh 17, PAFAH1B2 inh 2, PAFAH2 inh 4, ASAP1 GAP inh 4, pPAFAH inh 1 and ARFGAP1 inhibitor 2.
C[C@@H](NC(=O)c1ncn2c1c(=O)[nH]c1ccc(Br)cc12)c1ccccc1 was read as ASAP1 GAP inh -8 and ARFGAP1 inhibitor 13.
Screening CC1=CN2C(=N)/C(=C/c3ccc([N+](=O)[O-])o3)C(=O)N=C2S1 returned PAFAH1B3 inh -10, PAFAH1B2 inh -2, PAFAH2 inh 8, ASAP1 GAP inh -1, pPAFAH inh 44*, ARFGAP1 inhibitor -2 and pPAFAH FP conf 30*.
`CN(C)C(CNC(=O)c1cccc(S(=O)(=O)N2CC3(C)CC2CC(C)(C)C3)c1)c1ccco1` (centres undefined) gave PAFAH1B3 inh 3, PAFAH1B2 inh 13, PAFAH2 inh 11, ASAP1 GAP inh -15, pPAFAH inh 4 and ARFGAP1 inhibitor 2.
`O=C(N/N=C/c1ccc(Sc2ccccn2)o1)c1cc2ccccc2cc1O` gave PAFAH1B3 inh 19, PAFAH1B2 inh 9, PAFAH2 inh 0, pPAFAH inh 52* and pPAFAH FP conf 56*.
Screening CN(C)c1cccc(C(=O)N2CCCC(CCC(=O)NCc3ccccc3F)C2)c1 (centres undefined) returned PAFAH1B3 inh 5, PAFAH1B2 inh 2, PAFAH2 inh 1, ASAP1 GAP inh -12, pPAFAH inh 1 and ARFGAP1 inhibitor 6.
Screening Cn1c(O)c(/C=N/NC(=O)c2cc3ccccc3cc2O)c2ccccc21 returned PAFAH1B3 inh 37*, PAFAH1B2 inh 37*, PAFAH2 inh 13, ASAP1 GAP inh 14, pPAFAH inh 62*, ARFGAP1 inhibitor 14 and pPAFAH FP conf 49*.
Cc1cccc(-n2cc(-c3ccccc3)c3c(NN4CCOCC4)ncnc32)c1 was read as PAFAH1B3 inh -3, PAFAH1B2 inh 0, PAFAH2 inh -1, ASAP1 GAP inh 6, pPAFAH inh 75*, ARFGAP1 inhibitor -5 and pPAFAH FP conf 12.

Screens deposited in PubChem BioAssay by The Scripps Research Institute Molecular Screening Center.
